Data on seven molecules can be found in ChEMBL document CHEMBL1124399, “Synthesis and structure-activity studies of some disubstituted phenylisoxazoles against human picornavirus” (J Med Chem, 1989).

Assay [1] deals with Coxsackievirus. Kind of assay: In vitro activity against coxsackie A- 21.
Assay [2] concerns Enterovirus. The assay can be described thus: Minimum inhibitory concentration against rhinovirus serotype 15. It is filed as functional. Summed up: (§1)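 Rhinovirus minimum inhibitory concentration (MIC) determined in a plaque reduction assay in cell culture, testing each serotype separately.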
Assay [3] has as its system Coxsackievirus. The assay can be described thus: In vitro activity against coxsackie A-2. In kind it is functional.
The test system of assay [4] is Enterovirus C. Kind of assay: In vitro activity against polioviurs-2 (Lansing). It is filed as functional.
Assay [5] concerns Coxsackievirus. The assay can be described thus: In vitro activity against coxsackie A- 21. In kind it is functional.
Assay [6] has as its system Enterovirus. Kind of assay: Minimum inhibitory concentration against rhinovirus serotype 67. It is filed as functional. The note with it: Enterovirus; read-out: MIC. The essentials: as §1
In assay [7] the test system is Enterovirus. The assay can be described thus: Minimum inhibitory concentration against rhinovirus serotype 30. In kind it is functional. Summed up: as §1
Assay [8] concerns Echovirus. Kind of assay: In vitro activity against echovirus-30.
For assay [9], the system named is Enterovirus. Kind of assay: Minimum inhibitory concentration against rhinovirus serotype 1A. It is filed as functional. The essentials: as §1
The subject of assay [10] is Echovirus. The assay can be described thus: In vitr oactivity against echovirus-3. It is filed as functional.
In assay [11] the test system is Coxsackievirus. The assay can be described thus: In vitro activity against coxsackie B-2. It is filed as functional.
Assay [12] relates to Coxsackievirus. The assay can be described thus: In vitro activity against coxsackie A- 11. In kind it is functional.
Assay [13] relates to Echovirus. The assay can be described thus: In vitro activity against echovirus-12.
Assay [14] relates to Echovirus. Kind of assay: In vitro activity of the compound against echovirus-12.
For assay [15], the system named is Coxsackievirus. The assay can be described thus: In vitro activity against coxsackie A- 9. In kind it is functional.
Assay [16] has as its system Enterovirus. Kind of assay: Minimum inhibitory concentration against rhinovirus serotype 50. It is filed as functional. The essentials:
as §1

For assay [17], the system named is Enterovirus. The assay can be described thus: Minimum inhibitory concentration against rhinovirus serotype 86. It is filed as functional. Summed up: as §1
Assay [18] has as its system Enterovirus. The assay can be described thus: Minimum inhibitory concentration against rhinovirus serotype 1B. In kind it is functional. To be noted: Enterovirus; read-out: MIC. Summed up: as §1
Assay [19] concerns Enterovirus. Kind of assay: In vitro anti-rhinovirus activity was measured as mean MIC for five serotypes, HRV-1A, -2, -22, -41, and -50. It is filed as functional. The essentials:
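Mean of plaque-reduction-assay MICs across five rhinovirus serotypes (HRV-1A, -2, -22, -41, -50), chosen to represent a range of sensitivity to this compound class.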

For assay [20], the system named is Echovirus. The assay can be described thus: In vitro activity against echovirus-3. In kind it is functional.
The subject of assay [21] is Echovirus. The assay can be described thus: In vitro activity against echovirus-9 (Barty). In kind it is functional.
Assay [22] relates to Enterovirus C. Kind of assay: In vitro activity against coxsackie A- 4. It is filed as functional.
Assay [23] has as its system Echovirus. Kind of assay: In vitro activity against echovirus-4. In kind it is functional.
For assay [24], the system named is Enterovirus C. The assay can be described thus: In vitro activity against polioviurs-1 (Mahoney). In kind it is functional.
For assay [25], the system named is Enterovirus. The assay can be described thus: Concentration required to inhibit 80 percent rhinovirus cell culture. In kind it is functional. Summed up: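 MIC80 is the concentration that inhibits 80% of the rhinovirus serotypes tested. It is derived from per-serotype MICs measured by plaque reduction assay.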
Assay [26] deals with Enterovirus. The assay can be described thus: Minimum inhibitory concentration against rhinovirus serotype 21. In kind it is functional. Summed up: as §1
Assay [27] has as its system Enterovirus. The assay can be described thus: Estimation by using phi 21 in combination with log P of compound 13 determined via RPHPLC-retention time procedure. It is filed as functional. The essentials: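 Values estimated by adding substituent π constants to the measured log P of a reference analogue. That reference log P came from reversed-phase HPLC retention times, with mobile phase at pH 7.4 and n = 3.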

Assay [28] relates to Enterovirus. The assay can be described thus: Minimum inhibitory concentration against rhinovirus serotype 41. It is filed as functional. The essentials:
as §1

Assay [29] concerns Enterovirus. The assay can be described thus: (§2) In vitro anti-rhinovirus activity was measured as maximum testable levels - highest concentration of compound which causes no apparent effect on the cell monolayers. In kind it is functional.
The subject of assay [30] is Enterovirus. The description is as §2. In kind it is functional. The source holds these as a separate data set.
The subject of assay [31] is Enterovirus. Kind of assay: Minimum inhibitory concentration against rhinovirus serotype 89. In kind it is functional. Summed up: as §1
For assay [32], the system named is Enterovirus. The assay can be described thus: Minimum inhibitory concentration against rhinovirus serotype 1B. It is filed as functional. The essentials: as §1
In assay [33] the test system is Enterovirus. Kind of assay: Minimum inhibitory concentration against rhinovirus serotype 6. In kind it is functional. Summed up:
as §1

Structures are written as SMILES. Values after ≈ are worked out from the molar mass of the structure shown. Values joined by “and” are separate entries in the source; they are usually repeats but may differ in a detail not shown here. Equal entries are not always repeated.

Turning to `Cc1cc(CCCCCOc2c(Cl)cc(C3=NCCO3)cc2Cl)on1` [WIN-54954], the MIC in assay [1] is 0.008 µM (≈ 0.00307 µg/mL); in assay [2] (Enterovirus, read-out: MIC) it was 0.3 µM (≈ 0.115 µg/mL); in assay [3], 8.6 µM (≈ 3.3 µg/mL); in [4], 0.55 µM (≈ 0.211 µg/mL); in assay [5], 0.21 µM (≈ 0.0805 µg/mL); in assay [6], 0.02 µM (≈ 0.00767 µg/mL). The MIC was 0.09 µM (≈ 0.0345 µg/mL) in assay [7] (Enterovirus, read-out: MIC); 0.08 µM (≈ 0.0307 µg/mL) in assay [8]; 0.02 µM (≈ 0.00767 µg/mL) in assay [9]; 1.4 µM (≈ 0.537 µg/mL) in assay [10]; 0.13 µM (≈ 0.0498 µg/mL) in [11]; 4.8 µM (≈ 1.84 µg/mL) in assay [12]. Moreover, the MIC in assay [13] was determined as 16.2 µM (≈ 6.21 µg/mL); in [14] it was 0.03 µM (≈ 0.0115 µg/mL); in assay [15], 13.2 µM (≈ 5.06 µg/mL); in [16], 2.6 µM (≈ 0.997 µg/mL); in assay [17], 0.02 µM (≈ 0.00767 µg/mL); in assay [18], 0.2 µM (≈ 0.0767 µg/mL). Also, the MIC was 0.7 µM (≈ 0.268 µg/mL) in [19]; 0.18 µM (≈ 0.069 µg/mL) in [20]; 2.6 µM (≈ 0.997 µg/mL) in [21]; 1.4 µM (≈ 0.537 µg/mL) in assay [22]; 0.39 µM (≈ 0.149 µg/mL) in [23]; 0.65 µM (≈ 0.249 µg/mL) in [24]. The MIC was 0.3 µM (≈ 0.115 µg/mL) in [26] (Enterovirus, read-out: MIC); 0.7 µM in [27]; 0.9 µM (≈ 0.345 µg/mL) in assay [28]. In addition, in assay [25], the MIC80 was determined as 0.3 µM (≈ 0.115 µg/mL).
On to `CCc1cc(C2=NCCO2)cc(C)c1OCCCCCc1cc(C)no1`, for which the MIC amounted to 35 µM (≈ 12.5 µg/mL) in assay [29] (Enterovirus, read-out: MIC) and 5.18 µM (≈ 1.85 µg/mL) in assay [19].
For the molecule `COc1cc(C2=NCCO2)cc(OC)c1OCCCCCc1cc(C)no1`, the MIC in [2] (Enterovirus, read-out: MIC) worked out at 0.6 µM (≈ 0.225 µg/mL); in assay [6], 14.7 µM (≈ 5.5 µg/mL); in assay [9], 6.2 µM (≈ 2.32 µg/mL); in [29], 16.7 µM (≈ 6.25 µg/mL); in assay [29] (Enterovirus, read-out: MIC), 33.4 µM (≈ 12.5 µg/mL); in assay [30], 7.7 µM (≈ 2.88 µg/mL). Further, the MIC in assay [19] worked out at 9.9 µM (≈ 3.71 µg/mL); in [26] (Enterovirus, read-out: MIC), 13.4 µM (≈ 5.02 µg/mL); in assay [28] it was 12.6 µM (≈ 4.72 µg/mL). In [25], this molecule yielded an MIC80 of 13.4 µM (≈ 5.02 µg/mL).
Consider `Cc1cc(CCCCCOc2c(Br)cc(C3=NCCO3)cc2Br)on1`, for which the MIC in assay [2] is 0.04 µM and 0.1 µM; in assay [7], 0.2 µM (≈ 0.0944 µg/mL); in assay [7] (Enterovirus, read-out: MIC), 0.4 µM (≈ 0.189 µg/mL); in [9], 0.1 µM (≈ 0.0472 µg/mL); in assay [30] it was 0.6 µM (≈ 0.283 µg/mL); in assay [19] it was 0.63 µM (≈ 0.297 µg/mL). Further, the MIC in assay [26] (Enterovirus, read-out: MIC) was 0.3 µM (≈ 0.142 µg/mL); in [28] it was 2.1 µM (≈ 0.992 µg/mL). The molecule also registered an MIC80 in assay [25] of 1.3 µM (≈ 0.614 µg/mL).
On to `Cc1cc(CCCCCOc2c(Br)cc(C3=NCCO3)cc2[N+](=O)[O-])on1`, for which the MIC in [2] (Enterovirus, read-out: MIC) was 0.5 µM (≈ 0.219 µg/mL); in assay [7] (Enterovirus, read-out: MIC), 0.2 µM (≈ 0.0877 µg/mL); in assay [9], 0.1 µM (≈ 0.0438 µg/mL); in assay [31] it was 0.03 µM (≈ 0.0131 µg/mL); in [16] it was 0.2 µM (≈ 0.0877 µg/mL); in assay [30], 1.2 µM (≈ 0.526 µg/mL). Further, the MIC in [32] is 0.7 µM (≈ 0.307 µg/mL); in [18], 0.3 µM (≈ 0.131 µg/mL); in assay [19], 1.16 µM (≈ 0.508 µg/mL); in [26], 0.6 µM (≈ 0.263 µg/mL); in assay [26] (Enterovirus, read-out: MIC), 0.5 µM (≈ 0.219 µg/mL); in [28], 1.6 µM (≈ 0.701 µg/mL). In [25], this molecule showed an MIC80 of 0.7 µM (≈ 0.307 µg/mL).
For the molecule `Cc1cc(CCCCCOc2c(C)cc(C3=NCCO3)cc2C)on1`, the MIC in assay [2] (Enterovirus, read-out: MIC) came to 0.4 µM (≈ 0.137 µg/mL); in assay [7] (Enterovirus, read-out: MIC), 0.2 µM (≈ 0.0685 µg/mL); in assay [9], 0.02 µM (≈ 0.00685 µg/mL); in assay [33], 1.2 µM (≈ 0.411 µg/mL); in assay [33] (Enterovirus, read-out: MIC), 2.4 µM (≈ 0.822 µg/mL); in assay [16], 0.2 µM (≈ 0.0685 µg/mL). In addition, the MIC amounted to 0.05 µM (≈ 0.0171 µg/mL) in assay [17]; 0.8 µM (≈ 0.274 µg/mL) in assay [30]; 0.78 µM (≈ 0.267 µg/mL) in assay [19]; 0.5 µM (≈ 0.171 µg/mL) in assay [26]; 0.7 µM (≈ 0.24 µg/mL) in assay [26] (Enterovirus, read-out: MIC); 1.6 µM (≈ 0.548 µg/mL) in assay [28]. This molecule displayed an MIC80 in assay [25] of 1.3 µM (≈ 0.445 µg/mL).
Take `Cc1cc(CCCCCOc2c(Cl)cc(C3=NCCO3)cc2[N+](=O)[O-])on1`: the MIC was 0.2 µM (≈ 0.0788 µg/mL) in [2] (Enterovirus, read-out: MIC); 0.3 µM (≈ 0.118 µg/mL) in assay [6]; 0.05 µM (≈ 0.0197 µg/mL) in assay [7] (Enterovirus, read-out: MIC); 0.07 µM (≈ 0.0276 µg/mL) in assay [9]; 0.02 µM (≈ 0.00788 µg/mL) in assay [31]; 0.2 µM (≈ 0.0788 µg/mL) in assay [16]. For the same molecule, the MIC was 0.4 µM (≈ 0.158 µg/mL) in assay [17], 1.4 µM (≈ 0.551 µg/mL) in assay [30], 1.35 µM (≈ 0.532 µg/mL) in [19] and 3 µM (≈ 1.18 µg/mL) in assay [28]. The MIC80 in [25] stood at 0.5 µM (≈ 0.197 µg/mL).
